Cytotoxicity data for 72 compounds are collected here from ChEMBL document CHEMBL4513216, “Probing the Open Global Health Chemical Diversity Library for Multistage-Active Starting Points for Next-Generation Antimalarials” (ACS Infect Dis, 2020).

This data set in a line: Toxicity liver stage against HepG2, at 10uM. Details: test concentration 10 uM, cell line HepG2-A16-CD81EGFP. The data set is classed as cell-based. The conditions noted are these: human, HepG2-A16-CD81EGFP cells; read-out: INHIBITION
The gist of the method:
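Uninfected HepG2-A16-CD81EGFP cells, 3 × 10^3 per well, 1536-well, plated on prespotted compound at 10 μM final, parasite-free screening media added to match infected plates; puromycin 10 μM positive, DMSO 0.5% negative; run in parallel with 48 h PbLuc assay at 37 °C, 5% CO2; viability by CellTiter-Glo luminescence, normalized to controls.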

Take `CCOCc1nc(CSc2ccncc2)n(C)n1`: the cytotoxicity at 10 µM turned out to be 2.87%.

For the compound `Cc1ncsc1CN1CC[C@H]2OCC[C@@]2(C(=O)N2CCCO2)C1`, the cytotoxicity at 10 µM is -0.0653%.

For the compound `CCC(c1ccc(F)cc1)N1CCn2c(CO)nnc2C1` (configuration not stated), the cytotoxicity at 10 µM is -9.15%.

With `Cc1cc(C)n(CCNCc2cc(-c3ccc(F)cc3)c[nH]c2=O)n1`, the cytotoxicity at 10 µM was -5.24%.

For the compound `Cc1ncsc1CNC(=O)N(Cc1ccccc1)CC(C)(C)O`, the cytotoxicity at 10 µM is -10.2%.

As for `O=C1CC2(CCCCN2CC2CC2)CN1c1ccccc1` (configuration not stated), the cytotoxicity at 10 µM was 4.86%.

Regarding `Cc1cnn(CCNCC(O)c2ccc(S(C)(=O)=O)cc2)c1` (configuration not stated), the cytotoxicity at 10 µM is 1.1%.

As for `CC(=O)N1CCCC2(CCN(C(=O)c3nn(C)c4ccccc34)CC2)C1`, the cytotoxicity at 10 µM was 2.26%.

With `c1csc(N2CCCN(c3nccn4cnnc34)CC2)n1`, the cytotoxicity at 10 µM was -5.05%.

`Cc1ncsc1C(=O)NCCn1nc(C2CCNC2)c2cccnc21` (configuration not stated): the cytotoxicity at 10 µM is -0.98%.

Take `CCc1sc(-c2nnc(CNC(C)Cn3cc(C)cn3)o2)cc1C` (configuration not stated): the cytotoxicity at 10 µM was found to be 0.493%.

Turning to `CC(C)n1cc(S(=O)(=O)N2CCCC(N3CCCCC3)C2)cn1` (configuration not stated), the cytotoxicity at 10 µM was determined as 2.78%.

Take `COCC(=O)N1CC(=O)c2sc(Nc3ccc(F)cc3F)nc2C1`: the cytotoxicity at 10 µM is -7.02%.

For `Cn1ccc(CN2CCC(CO)CC2)cc1=O`, the cytotoxicity at 10 µM amounted to 5.1%.

As to `CCn1ncc(-c2cc(C(F)(F)F)nc(N3CCC(N)CC3)n2)c1C`, the cytotoxicity at 10 µM was -6%.

Regarding `CCc1n[nH]c(C2CN(Cc3nc(C4CC4)no3)CCO2)n1` (configuration not stated), the cytotoxicity at 10 µM is -10.8%.

As for `c1ccc(-c2nc(CN3CCCC3Cn3cccn3)no2)cc1` (configuration not stated), the cytotoxicity at 10 µM was -6.69%.

With `CCOc1cc(CN(C)CCOC)ccc1OC(F)F`, the cytotoxicity at 10 µM was -13.7%.

As to `Cn1cc(C2CCCN2C(=O)CCCc2ccccn2)cn1` (configuration not stated), the cytotoxicity at 10 µM was -0.222%.

`CCn1cc(S(=O)(=O)Nc2nc3c(s2)CC(C)CC3)cn1` (configuration not stated): the cytotoxicity at 10 µM was 9.88%.

Take `CS(=O)(=O)N1CC2(CCCN(CC3CC3)C2)Cc2ccccc21` (configuration not stated): the cytotoxicity at 10 µM worked out at 2.85%.

With `COc1ccc(NC(=O)c2nc(C)sc2C)cn1`, the cytotoxicity at 10 µM is -2.52%.

Take `Cc1cc(C)nc(N2CCC(Cn3cc(C(N)=O)cn3)CC2)n1`: the cytotoxicity at 10 µM is 3.65%.

For the compound `Cc1nc(C2(NCc3ccc(C#N)cc3F)CCCCC2)no1`, the cytotoxicity at 10 µM is -11.2%.

As for `CCC(C)NC(=O)c1ccc(NC(=O)CCc2ccncc2)c(C)c1` (configuration not stated), the cytotoxicity at 10 µM was 4.31%.

On to `CCC(CO)N(Cc1ccco1)C(=O)c1ccccc1NC` (configuration not stated), for which the cytotoxicity at 10 µM was 2.1%.

For the compound `O=C1CCCN1C1CCCN(CCn2cc(Cl)cn2)C1` (configuration not stated), the cytotoxicity at 10 µM is -0.626%.

Take `CNC(=O)N1CCC2(CC1)CN(C(C)C)Cc1cc(F)ccc12`: the cytotoxicity at 10 µM is -2.82%.

With `CCC[C@@H]1CN(Cc2cnc3c(S(C)(=O)=O)cnn3c2)C[C@H]1N(C)C`, the cytotoxicity at 10 µM is -2.12%.

With `COc1ccc(C(=O)Nc2cccc(SC)c2)c(OC)n1`, the cytotoxicity at 10 µM is 13.2%.

As to `CCN(CC)CC[C@H]1CN(C(=O)C(C)(C)C)CC[C@H]1CC(=O)O`, the cytotoxicity at 10 µM amounted to 0.0915%.

With `COc1cccc(CNc2c(C)nn(C(C)C)c2C)c1`, the cytotoxicity at 10 µM is -46.9%.

`CCOC(=O)N1CCC(n2cc3[nH]cccc-3c2=O)CC1`: the cytotoxicity at 10 µM is 3.6%.

Take `CC(C)NC(=O)N1Cc2nccn2CC(COc2cccnc2)C1` (configuration not stated): the cytotoxicity at 10 µM was found to be 7.77%.

Consider `CC(C)Oc1cccc(C(=O)C2CCCN(C(=O)c3cncs3)C2)c1` (configuration not stated), for which the cytotoxicity at 10 µM was determined as 3.19%.

As to `CCn1nccc1CNC(=O)Cn1cc2c(n1)c(C)nn2C(C)C`, the cytotoxicity at 10 µM is -4.7%.

In the case of `O=C(CCc1ccc(F)c(F)c1)N1CCCCC1Cn1cccn1` (configuration not stated), the cytotoxicity at 10 µM was -8.01%.

Take `Cc1cc(C(=O)N2CC[C@H]3[C@@H]2CCC(=O)N3c2ccccc2)no1`: the cytotoxicity at 10 µM is -113%.

Turning to `Cc1cnc(NCC(C)(C)N2CCN(C)CC2)nc1`, the cytotoxicity at 10 µM is -4.52%.

As for `CCN1C[C@H]2CCN(C(=O)Nc3ccccc3C)CC[C@H]2S1(=O)=O`, the cytotoxicity at 10 µM was 1.08%.

Consider `CN1CC(=O)N(c2ccccc2)CC12CCN(Cc1cccnc1)C2` (configuration not stated), for which the cytotoxicity at 10 µM was -2.09%.

For the compound `COc1ccc(C(=O)O)c(OCC(=O)NC(C)c2ccc(F)cc2)c1` (configuration not stated), the cytotoxicity at 10 µM turned out to be 1.65%.

Regarding `O=C(NC1CC1)C1=CC2(CCN(CC3CC3)CC2)c2ccccc21`, the cytotoxicity at 10 µM was 3.11%.

Regarding `CC(C)c1ncncc1C(=O)N1CCCN(Cc2ccccc2)CC1`, the cytotoxicity at 10 µM is -6.9%.

`COc1cccc(C(=O)N2CCCC(C(=O)CCc3ccccc3)C2)c1` (configuration not stated): the cytotoxicity at 10 µM is -20%.

As for `Cc1ccnn1-c1ccc(C(=O)N2CCN(c3cnccn3)CC2)cc1`, the cytotoxicity at 10 µM was -2.31%.

With `CN(Cc1ccncc1)Cc1cnn(-c2ccc(F)cc2)c1`, the cytotoxicity at 10 µM is 10%.

Consider `CCc1nc(CN2CCCC(NCc3ccc(C(N)=O)cc3)C2)no1` (configuration not stated), for which the cytotoxicity at 10 µM is -12.3%.

In the case of `O=C(NCCC1CN(Cc2cccnc2)CCO1)c1ccsc1` (configuration not stated), the cytotoxicity at 10 µM was -8.03%.

For the compound `O=c1cc2c(nn1CN1CCSCC1)CCC2`, the cytotoxicity at 10 µM was -4.86%.

Turning to `CN(C)C(=O)Cc1nc(CN2CCOC(Cn3cccn3)C2)cs1` (configuration not stated), the cytotoxicity at 10 µM was 0.743%.

Consider `CC(C)CN1CCNC(=O)C12CCN(C(=O)c1ccccn1)CC2`, for which the cytotoxicity at 10 µM was determined as 5.25%.

Consider `COc1ccccc1OC1CN(C(=O)Cc2c(C)nc(N)nc2C)C1`, for which the cytotoxicity at 10 µM was 0.866%.

As to `CCc1ccc2nc(-c3cnn(C)c3)cc(C(=O)N3CCOCC3)c2c1`, the cytotoxicity at 10 µM was -2.96%.

As for `COCCN1C2(CCN(CC3CC3)C2)c2ccccc2S1(=O)=O` (configuration not stated), the cytotoxicity at 10 µM was -130%.

In the case of `COCC1CN(C(=O)c2cnc(C)cn2)Cc2ncnn2C1` (configuration not stated), the cytotoxicity at 10 µM turned out to be 2.31%.

Take `CCNC(=O)NC1CN(Cc2ccccc2N(C)C)C[C@@H]1OC` (some centres not stated): the cytotoxicity at 10 µM is -8.11%.

Turning to `Cc1nn(C)c2c(=O)n(C)c(NCC3CCCO3)nc12` (configuration not stated), the cytotoxicity at 10 µM amounted to 0.186%.

Turning to `Cc1ccsc1CNC(=O)c1ccc2c(c1)CCC(=O)N2`, the cytotoxicity at 10 µM was 4.91%.

For the compound `CC(C)N(Cc1cccnc1)C(=O)CCSc1ccc(C#N)cc1`, the cytotoxicity at 10 µM was 27.1%.

For the compound `O=C1CC(c2ccncc2)C2(CCN(C(=O)c3cccc(F)c3)CC2)N1` (configuration not stated), the cytotoxicity at 10 µM was -74.4%.

In the case of `CC(CCc1ncnn1Cc1cccc(Cl)c1)N1CCCC1` (configuration not stated), the cytotoxicity at 10 µM was -3.03%.

Regarding `CC(C)CN1CCS(=O)(=O)[C@@H]2CCN(S(=O)(=O)CC(C)C)CC[C@@H]21`, the cytotoxicity at 10 µM is 11.3%.

Regarding `c1cnc(NC2COC3(CCN(Cc4cccs4)CC3)C2)nc1` (configuration not stated), the cytotoxicity at 10 µM is 0.603%.

For the compound `CC(=O)N1CCC(C(=O)NCCN2CCCC(C)C2)CC1` (configuration not stated), the cytotoxicity at 10 µM amounted to 10.7%.

Regarding `Cc1cc(-c2cnc(NC3CC3)nc2-c2ccc(C)o2)on1`, the cytotoxicity at 10 µM stood at 2.26%.

For `COc1ccc(C2CC(=O)NCc3nc(N(C)C)sc32)c(O)c1` (configuration not stated), the cytotoxicity at 10 µM was determined as 3.3%.

With `Cc1cccc(C)c1OC1CN(C(=O)C2CC(=O)N(C(C)(C)C)C2)C1` (configuration not stated), the cytotoxicity at 10 µM worked out at 0.213%.

Regarding `Cc1cc(O)nc(C2CN(CC3(O)CCOCC3)CCO2)n1` (configuration not stated), the cytotoxicity at 10 µM was -18.3%.

Regarding `c1ccc(NCc2cnc3n2CCN(C2CCOC2)CC3)nc1` (configuration not stated), the cytotoxicity at 10 µM was -70.5%.

For `COCCCNC(=O)N1CCCC(c2nncn2C)C1` (configuration not stated), the cytotoxicity at 10 µM is -19.7%.

In the case of `O=c1c2c(ncn1CCO)nc1n2CCC1`, the cytotoxicity at 10 µM was -11.3%.
